Source: ChEMBL document CHEMBL2169881, “Synthesis and biological activity of obatoclax derivatives as novel and potent SHP-1 agonists” (Eur J Med Chem, 2012)
Calls of active or inactive are those of the source. The rule behind the calls is not given here.

What was measured:
Type in all cases: functional, cell-based
[1] = Cytotoxicity against human PLC5 cells by MTT assay
Outline: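 MTT viability assay on PLC5 hepatocellular carcinoma cells maintained in DMEM with 10% FBS, penicillin, streptomycin and amphotericin B at 37 °C, 5% CO2. IC50 is the concentration giving 50% growth inhibition, interpolated from dose–response curves.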

[2] = biological target: Tyrosine-protein phosphatase non-receptor type 6 (Homo sapiens) (UniProt P29350); experiment: Agonist activity at SHP1 in human PLC5 cells assessed as increase in SHP1 level at 10 uM after 12 hrs by Western blot analysis
Outline: (§1)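 PLC5 cells (ATCC) grown in DMEM with 10% FBS, penicillin G, streptomycin and amphotericin B at 37 °C, 5% CO2. Cells treated at 10 μM for 12 h. Lysates immunoblotted for p-STAT3, STAT3, SHP-1, Mcl-1, survivin, cyclin D1, PARP, with actin as loading control.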

[3] = biological target: Tyrosine-protein phosphatase non-receptor type 6 (Homo sapiens) (UniProt P29350); experiment: Agonist activity at SHP1 in human PLC5 cells at 10 uM after 6 hrs by immunoprecipitation method
[4] = biological target: Tyrosine-protein phosphatase non-receptor type 6 (Homo sapiens) (UniProt P29350); experiment: Agonist activity at SHP1 in human PLC5 cells assessed as decrease in pSTAT3-mediated cyclinD1 level at 10 uM after 12 hrs by Western blot analysis; outline: as §1
[5] = biological target: Tyrosine-protein phosphatase non-receptor type 6 (Homo sapiens) (UniProt P29350); experiment: Agonist activity at SHP1 in human PLC5 cells assessed as decrease in pSTAT3-mediated survivin level at 10 uM after 12 hrs by Western blot analysis; outline: as §1
[6] = biological target: Tyrosine-protein phosphatase non-receptor type 6 (Homo sapiens) (UniProt P29350); experiment: Agonist activity at SHP1 in human PLC5 cells assessed as decrease in pSTAT3-mediated Mcl1 level at 10 uM after 12 hrs by Western blot analysis; outline: as §1
[7] = biological target: Tyrosine-protein phosphatase non-receptor type 6 (Homo sapiens) (UniProt P29350); experiment: Agonist activity at SHP1 in human PLC5 cells assessed as inhibition of STAT3 Y705 phosphorylation at 10 uM after 12 hrs by Western blot analysis; outline: as §1
[8] = biological target: Tyrosine-protein phosphatase non-receptor type 6 (Homo sapiens) (UniProt P29350); experiment: Agonist activity at SHP1 in human PLC5 cells assessed as inhibition of IL6-induced STAT3 phosphorylation at 10 uM incubated for 24 hrs prior to IL6-induction measured after 30 mins by sandwich ELISA
Outline: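 PLC5 cells, cultured in DMEM/10% FBS with antibiotics at 37 °C, 5% CO2, were pretreated with compound at 10 μM for 24 h. IL-6 (10 ng/mL) stimulation followed for 30 min before STAT3 activity was read.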

Sequence of Tyrosine-protein phosphatase non-receptor type 6 (Homo sapiens) (P29350 whole entry): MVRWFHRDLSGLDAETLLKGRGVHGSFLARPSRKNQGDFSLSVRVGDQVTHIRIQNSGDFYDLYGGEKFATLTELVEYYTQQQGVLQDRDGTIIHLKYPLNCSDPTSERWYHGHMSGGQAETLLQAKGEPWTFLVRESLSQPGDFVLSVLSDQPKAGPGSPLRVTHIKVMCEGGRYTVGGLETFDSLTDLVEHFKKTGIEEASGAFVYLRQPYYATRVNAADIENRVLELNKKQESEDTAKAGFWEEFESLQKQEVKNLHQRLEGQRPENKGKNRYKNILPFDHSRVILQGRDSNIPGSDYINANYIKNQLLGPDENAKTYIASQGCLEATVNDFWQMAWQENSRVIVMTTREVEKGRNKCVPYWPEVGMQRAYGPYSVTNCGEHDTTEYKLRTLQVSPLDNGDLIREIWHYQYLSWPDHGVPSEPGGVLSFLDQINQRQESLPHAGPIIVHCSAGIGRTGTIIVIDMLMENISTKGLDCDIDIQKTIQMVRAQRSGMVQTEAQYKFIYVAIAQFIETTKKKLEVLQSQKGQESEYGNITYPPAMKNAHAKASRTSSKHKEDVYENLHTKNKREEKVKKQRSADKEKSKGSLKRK

Structure (SMILES): COc1cc(-c2cc3ccccc3[nH]2)[nH]c1/C=C1/SC(=O)NC1=O
- IC50 [1]: 27.5 µM

Structure (SMILES): COC1=CC(c2cc3cc(Br)ccc3[nH]2)=N/C1=C\c1ccc[nH]1
- Activity [2]: Active
- Activity [3]: Active
- Activity [4]: Active
- Activity [5]: Active
- Activity [6]: Active
- inhibition [7]: Active
- inhibition [8]: Active
- IC50 [1]: 6.3 µM

Structure (SMILES): COC1=CC(c2ccco2)=N/C1=C\c1ccc[nH]1
- Activity [2]: inactive
- Activity [4]: inactive
- Activity [5]: inactive
- Activity [6]: inactive
- inhibition [7]: inactive
- IC50 [1]: > 40 µM

Structure (SMILES): COC1=CC(c2cc3ccccc3[nH]2)=N/C1=C\c1ccc[nH]1
- Activity [2]: Active
- Activity [3]: Active
- Activity [4]: Active
- Activity [5]: Active
- Activity [6]: Active
- inhibition [7]: Active
- inhibition [8]: Active
- IC50 [1]: 13.2 µM

Structure (SMILES): COC1=CC(c2cc3ccccc3n2C(=O)OC(C)(C)C)=N/C1=C\c1[nH]c(C)cc1C
- IC50 [1]: 28.4 µM

Structure (SMILES): COC1=CC(c2cc3ccccc3[nH]2)=N/C1=C\c1cccs1
- IC50 [1]: > 40 µM

Structure (SMILES): COc1cc(-c2cc3ccccc3[nH]2)[nH]c1/C=C1\C(=O)Nc2ccccc21
- IC50 [1]: 35.4 µM

Structure (SMILES): COC1=CC(c2cc3ccccc3[nH]2)=N/C1=C\c1ccc(-c2cc3ccccc3[nH]2)[nH]1
- Activity [2]: Active
- Activity [3]: Active
- Activity [4]: Active
- Activity [5]: Active
- Activity [6]: Active
- inhibition [7]: Active
- inhibition [8]: Active
- IC50 [1]: 15.9 µM

Structure (SMILES): COc1cc(-c2cc3ccccc3n2C(=O)OC(C)(C)C)[nH]c1/C=C1\C(=O)Nc2ccccc21
- IC50 [1]: > 40 µM

Structure (SMILES): COC1=CC(c2cccs2)=N/C1=C\c1cccs1
- IC50 [1]: 25.9 µM

Structure (SMILES): COC1=CC(c2cc3ccccc3[nH]2)=N/C1=C\c1[nH]c(C)cc1C [OBATOCLAX]
- IC50 [1]: 12.1 µM

Structure (SMILES): COC1=CC(c2cccs2)=N/C1=C\c1[nH]c(C)cc1C
- IC50 [1]: > 40 µM

Structure (SMILES): COc1cc(-c2cc3ccccc3[nH]2)[nH]c1C1SCCCS1
- IC50 [1]: > 40 µM

Structure (SMILES): COC1=CC(c2cccs2)=N/C1=C\c1ccc[nH]1
- IC50 [1]: > 40 µM

Structure (SMILES): COC1=CC(c2cc3ccccc3n2C(=O)OC(C)(C)C)=N/C1=C\c1ccc[nH]1
- IC50 [1]: > 40 µM

Structure (SMILES): COc1cc(-c2cc3ccccc3n2C(=O)OC(C)(C)C)[nH]c1/C=C1/SC(=O)NC1=O
- IC50 [1]: > 40 µM
